Results reported in the EternaBench riboswitch data.

System: MS2 coat protein
Assay: apparent Kd, MS2 coat protein; higher = weaker binding; RNA-MaP array; FMN 200 µM where present
Procedure, shortened: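 Green signal was scaled to red-channel RNA signal and control-cluster median Fmax, and the apparent Kd was taken as the median of filtered per-cluster binding-curve fits. The binding series used SNAP-549-labelled MS2 coat protein from 0.7 or 1.5 nM, doubling to 3 µM, on designs transcribed by stalled E. coli RNA polymerase on Illumina sequencing-chip clusters. Each series ran without and then with constant ligand in 100 mM Tris-HCl pH 7.5, 80 mM KCl, 4 mM MgCl2, BSA, DTT, yeast tRNA and Tween-20.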

[1] = designed as: OFF switch for flavin mononucleotide, no ligand
[2] = ligand present: flavin mononucleotide, designed as: OFF switch for flavin mononucleotide
[3] = designed as: ON switch for flavin mononucleotide, no ligand
[4] = ligand present: flavin mononucleotide, designed as: ON switch for flavin mononucleotide

Sequence	apparent Kd [1]	apparent Kd [2]	apparent Kd [3]	apparent Kd [4]
AAUAUAAGAGCUGGUAAAUAACUCACAUGAGGAUCACCCAUGUAGGAUAUCAGCACGAUAAGUGCUGAGAAGGACAUCCAGCUC	15.4 nM	16.2 nM	–	–
GUGGCCCAGGCACAGGAUAUGUUUCUCGUAACAUGAGGAUCACCCAUGUGCCUAUGAGAUUGUUUGCAGAAGGGUGCACGCCACG	–	–	449 nM	24 nM
UGCGGAAGAGGAUAUACGUAGAAAUAGAUUCAUGUAAAACUACAUGAGGAUCACCCAUGUAGAAGGCUUUCGCU	24.8 nM	232 nM	–	–
AUAUUGUGAGGAUAUGAACUUAGUAUCGAAACAUACUAAGUUCAGAAGGCACAUGAGGAUCACCCAUGUUUCUC	68.6 nM	430 nM	–	–
GGGCCCGGAGGAUAUACAUGAGGAUCACCCAUGUAGGGCCCGGGUAUUCCCGGGCCCUGUAGAAGGCCGGGUUU	14.3 nM	18.8 nM	–	–
GUAGCUACAAUUAUACAUGAGGAUCACCCAUGUUACAUGGGUAAGGAUAUUGAGGUUAUUAUUGUCAAGAAGGUACUAUGCUAC	–	–	505 nM	71.6 nM
GCGUAGUUCUAGAAGGUGCUAGCGAUAAGCUAGCAAGGAUAUAGACAUGAGGAUCACCCAUGUCUUUGUGACAUCGACAUACGC	5.62 nM	7.03 nM	–	–
UUUUAACAUGAGGAUCACCCAUGUCGUUCAAAUCAAGGAUAUCAGGCGUGUGCACACGCCUGAGAAGGUGAAUCUC	–	–	135 nM	320 nM
CGUUAAUAUCGAGGAUAUGUCUAGACACAUGAGGAUCACCCAUGUAUGUGUAUAGAAGGCGAUAUUAACAGCAUGUUACAUGCG	–	–	38.3 nM	16.7 nM
AGUAGAUCAGGAUAUACAUAAAUGAUAAUUAUGUACUUUUUACAUGAGGAUCACCCAUGUAGAAGGGAUCUACA	14.8 nM	22 nM	–	–
AUGUAGUACGUAGGAUAUCAAUGAGGAUCACCCUGAGAAGGACGUGAGGACAUGAGGAUCACCCAUGUGGAUCACCCAUGUCAU	173 nM	142 nM	–	–
UACAUGAGGAUCACCCAUGUUUUGUCGUGUAUGGUAUUUAUCUAGGAUAUCAAUCUAUUAAUUUAUGAGAAGGAGAAUAUUAAU	35.5 nM	39.7 nM	–	–
GCGUGCGAUAGGACGUCUGAGGGCAGAAGGCACAUGAGGAUCACCCAUGUAACGAUCUCUUCAAGUGAGGAUAUGUGCUCAUUG	29.7 nM	114 nM	–	–
AUUGUUAAGGUAGGAUAUAGUAAAAUGAUUUAAUUAGAAGGAUCUCACAUGAGGAUCACCCAUGUAAGAGGAUCACCCAUGUAU	12.9 nM	9.73 nM	–	–
AUAAAGUCAGGAUAUGUAAGAAUAACGAAAGUUAUAAAGAAACAGAAGGGACAUGAGGAUCACCCAUGUAAAAU	29.6 nM	30.5 nM	–	–
UUAUUAAAUGUAGGAUAUGCAUAUUAUUAUUAUGCAGAAGGACAUGAGGAUCACCCAUGUAUAUUAUUAUUAUAUAUUAUAUAU	32.5 nM	71.3 nM	–	–
AUGCUAUACGAAGGAUAUGGUUACAUGAGGAUCACCCAUGUUAUGAUUGGUUACUUGUUUAGUUUCCAGAAGGUCGUAUAUUUA	51 nM	235 nM	–	–
AAAACGGCGCAUCCCGCGCCAACUACAGAAGGCCAACAUGAGGAUCACCCAUGUACAAACUAGAUGGAGGAUAUGUAGGUUCUA	–	–	5.18 nM	4.2 nM
UUAUUAAGUGUGAGGAUAUGCUGGUCCUUGGAUCAGCAGAAGGCACAUGAGGAUCACCCAUGUACUUUAUUUUA	15.4 nM	62.2 nM	–	–
GCCAUCGCAUGAGGAUAUGGCACCGUUUCGGUGCCAGAAGGCAUGUCAUAAGACAUGAGGAUCACCCAUGUAGUUAAGAUGGCA	–	–	741 nM	47.6 nM
UAUAUAAUAAGAGCUGGAAACUCAACAUGAGGAUCACCCAUGUAGGAUAUCAGCACGAUAAGUGCUGAGAAGGACAACCAGCUC	19.9 nM	23.3 nM	–	–
UUCGUGGCAUCUCGCGCAUGUCCACAUGAGGAUCACCCAUGUCAGGAUAUACGGAAUGUCGUUCCGUAGAAGGGACAAGGGCUG	139 nM	112 nM	–	–
GCUGACGAUGUAGGAUAUCUCGACGAUAAGUCGAGAGAAGGACAUGAGGAUCACCCAUGUACUCAAACGUCAGCGAGGAAACUC	18.7 nM	27.6 nM	–	–
